In one data set the target is Stromelysin-1 (Homo sapiens, UniProt P08254). In words: Inhibition of MMP3 (unknown origin) using fluorescently-labeled substrate measured every min for 1 min.
In a further data set the target is Stromelysin-2 (Homo sapiens, UniProt P09238). In words: Inhibition of MMP10 (unknown origin) using fluorescently-labeled substrate measured every min for 1 min.
Data set [1] can be described thus: Solubility of the compound in saline solution at 10 mM. The data set is classed as physicochemical. As to conditions: buffer, 10000 µM.
In data set [2] the target is Tissue-type plasminogen activator (Homo sapiens) (UniProt P00750). In words: Effect on tPA (unknown origin) activity at 0.01 to 10 uM incubated for 15 mins.
Sequence of Tissue-type plasminogen activator (Homo sapiens) (P00750 36-562 limits assumed): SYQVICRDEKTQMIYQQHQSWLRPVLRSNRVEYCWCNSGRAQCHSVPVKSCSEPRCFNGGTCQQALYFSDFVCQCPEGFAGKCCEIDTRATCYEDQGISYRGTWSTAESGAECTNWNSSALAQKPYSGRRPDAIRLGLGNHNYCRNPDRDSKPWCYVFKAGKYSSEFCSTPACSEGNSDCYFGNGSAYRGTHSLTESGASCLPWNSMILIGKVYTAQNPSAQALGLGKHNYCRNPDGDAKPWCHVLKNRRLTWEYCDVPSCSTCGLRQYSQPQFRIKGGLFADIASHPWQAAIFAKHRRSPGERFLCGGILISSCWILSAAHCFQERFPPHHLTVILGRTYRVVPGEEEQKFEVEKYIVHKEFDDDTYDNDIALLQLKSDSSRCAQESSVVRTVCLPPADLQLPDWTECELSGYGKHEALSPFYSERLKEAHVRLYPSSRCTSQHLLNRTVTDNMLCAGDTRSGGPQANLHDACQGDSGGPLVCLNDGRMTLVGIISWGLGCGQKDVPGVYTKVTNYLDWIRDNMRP
The target of data set [3] is Prothrombin (Homo sapiens) (UniProt P00734). In words: Effect on human plasma thrombin activity at 0.01 to 10 uM using S2238 as substrate incubated for 15 mins followed by substrate addition measured after 30 mins.
The species entered for another data set is Homo sapiens. In words: Effect on plasminogen/tPA (unknown origin) activity assessed as plasmin generation at 0.01 to 10 uM using S2251 as substrate incubated for 15 mins followed by substrate addition measured after 30 mins.
The nature of data set [4]: Cytotoxicity against human THLE2 cells assessed as decrease in cell viability after 72 hrs by luminescence assay. The data set is classed as cell-based. As to conditions: THLE-2 cells, read-out: LC50. In outline: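 Healthy human hepatic THLE-2 line; compounds incubated with cells for 72 hours, then viability measured. Cytotoxicity reported as LC50.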
Data set [5] concerns Mus musculus. In words: Antifibrinolytic activity in tPA-induced C57Bl6 mouse hyperfibrinolytic tail bleeding model assessed as bleeding time at 1 mg/kg, iv administered for 5 mins post tPA challenge for 5 mins measured up to 30 mins by spectrophotometric method (reference value: 29.28 +/- 0.4 min). It counts as functional.
In data set [6] the target is T1, Matrilysin (Homo sapiens) (UniProt P09237).
T1 sequence (whole entry): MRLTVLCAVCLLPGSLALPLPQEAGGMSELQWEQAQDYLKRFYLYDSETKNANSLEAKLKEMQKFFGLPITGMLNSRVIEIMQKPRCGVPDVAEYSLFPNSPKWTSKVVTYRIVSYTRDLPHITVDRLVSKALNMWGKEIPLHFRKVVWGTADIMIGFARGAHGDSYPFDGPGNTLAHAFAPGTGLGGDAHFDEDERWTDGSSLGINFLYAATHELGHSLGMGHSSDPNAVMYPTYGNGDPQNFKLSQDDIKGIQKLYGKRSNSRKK
In words: Inhibition of recombinant human MMP7 at 10 uM after 45 mins by fluorescence assay.

The target of data set [7] is Matrix metalloproteinase-14 (Homo sapiens) (UniProt P50281). In words: Inhibition of recombinant human MMP14 at 10 uM after 60 mins by fluorescence assay.
A short description of data set [8]: Therapeutic index, ratio of LC50 for human THLE2 cells to EC50 for antifibrinolytic activity in human whole blood. It counts as toxicity. In outline:
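THLE-2 healthy hepatic cells were exposed to compound for 72 hours and cell viability was read to give LC50. Antifibrinolytic EC50 came from thromboelastography in triplicate or duplicate. The index is LC50 relative to EC50, expressed in log units.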

The species entered for data set [9] is Mus musculus. In words: Potency index, ratio of bleeding time for tranexamic acid to bleeding time for test compound in tPA-induced C57Bl6 mouse hyperfibrinolytic tail bleeding model. It counts as functional.

Activity calls are given as the source filed them. No cut-off for these calls is given here.

Sequence of Stromelysin-1 (P08254 whole entry): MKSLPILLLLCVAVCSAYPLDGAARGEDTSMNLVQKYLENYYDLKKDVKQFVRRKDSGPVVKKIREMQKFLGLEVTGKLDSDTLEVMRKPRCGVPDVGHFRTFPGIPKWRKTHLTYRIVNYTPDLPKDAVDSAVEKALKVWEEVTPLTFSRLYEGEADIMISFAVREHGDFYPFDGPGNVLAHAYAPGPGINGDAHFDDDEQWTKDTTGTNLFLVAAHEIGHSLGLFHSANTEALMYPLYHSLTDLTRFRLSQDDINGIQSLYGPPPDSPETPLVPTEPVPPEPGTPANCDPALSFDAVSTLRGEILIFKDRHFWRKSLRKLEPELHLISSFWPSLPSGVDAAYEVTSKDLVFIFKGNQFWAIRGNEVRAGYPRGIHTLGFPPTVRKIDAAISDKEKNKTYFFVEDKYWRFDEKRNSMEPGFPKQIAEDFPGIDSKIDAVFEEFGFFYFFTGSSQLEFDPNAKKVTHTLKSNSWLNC
Sequence of Stromelysin-2 (P09238 whole entry): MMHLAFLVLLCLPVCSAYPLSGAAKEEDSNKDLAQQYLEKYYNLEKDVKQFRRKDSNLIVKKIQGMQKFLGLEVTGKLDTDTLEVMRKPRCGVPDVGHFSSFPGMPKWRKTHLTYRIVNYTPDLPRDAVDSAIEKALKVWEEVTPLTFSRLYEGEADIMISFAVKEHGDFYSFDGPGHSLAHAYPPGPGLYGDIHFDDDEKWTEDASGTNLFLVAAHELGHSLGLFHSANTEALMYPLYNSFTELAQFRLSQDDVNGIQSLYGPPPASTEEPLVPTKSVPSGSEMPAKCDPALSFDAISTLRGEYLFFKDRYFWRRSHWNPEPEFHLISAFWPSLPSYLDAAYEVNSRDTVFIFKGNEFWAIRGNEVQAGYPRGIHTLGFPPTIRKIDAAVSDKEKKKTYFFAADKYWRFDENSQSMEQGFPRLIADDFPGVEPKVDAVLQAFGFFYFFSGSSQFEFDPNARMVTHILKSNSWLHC

With `Nc1ccccc1NC(=O)C1(S(=O)(=O)c2ccccc2NC2CCCCC2)CCC2(CCNCC2)C1` (stereo not drawn), the IC50 against Stromelysin-1 and against Stromelysin-2 was over 10 µM in each case. Further, the solubility result in [1] is on record as “Soluble”.

With `CN(C)S(=O)(=O)NC(=O)C1(S(=O)(=O)c2ccc(Oc3ccc(OC(F)(F)F)cc3)cc2)CCC2(CCNCC2)C1` (stereo not drawn), the IC50 against Stromelysin-1 and on Stromelysin-2 was over 10 µM throughout.

`COc1ccc(S(=O)(=O)C2(C(=O)Nc3ccccc3N)CCC3(CCNCC3)C2)cc1Cl` (stereo not drawn): the IC50 at Stromelysin-1 and against Stromelysin-2 was over 10 µM in each case.

Turning to `O=S(=O)(c1ccc(Oc2ccc(OC(F)(F)F)cc2)cc1)C1CCC2(CCNCC2)C1` (stereo not drawn), the IC50 against Stromelysin-1 and at Stromelysin-2 was over 10 µM each time.

For the compound `CCCN1CCC2(CC1)CCC(C(=O)Nc1ccccc1N)(S(=O)(=O)c1ccc(Oc3ccc(OC(F)(F)F)cc3)cc1)C2` (stereo not drawn), the 50% inhibitory concentration (IC50) on Stromelysin-1 and against Stromelysin-2 was over 10 µM each time. The outcome (in data set [2]; in data set [3]; in the data set listed under Homo sapiens) was inactive. Besides, in [4], the CC50 at 72 h is 3.94 µM. In the data set on Mus musculus [5], the Time was found to be 3.61 min. Further, the inhibition entry in [6] and in [7] was “inactive” in each case. For the same compound, in [8], the “log(ratio)” value is given as “>= 0.993”. Further, the “fold change (FC)” value in the data set filed under Mus musculus [9] is reported as 3.

Turning to `O=C(OCc1ccccc1)C1(S(=O)(=O)c2ccc(Oc3ccc(OC(F)(F)F)cc3)cc2)CCC2(CCNCC2)C1` (stereo not drawn), the IC50 at Stromelysin-1 and against Stromelysin-2 was over 10 µM in each case.

With `O=C(Nc1nccs1)C1(S(=O)(=O)c2ccc(Oc3ccc(OC(F)(F)F)cc3)cc2)CCC2(CCNCC2)C1` (stereo not drawn), the IC50 against Stromelysin-1 and at Stromelysin-2 was over 10 µM throughout.

With `O=S(=O)(c1ccc(Oc2ccc(OC(F)(F)F)cc2)cc1)C1(CO)CCC2(CCNCC2)C1` (stereo not drawn), the IC50 at Stromelysin-1 and on Stromelysin-2 was over 10 µM throughout.

Take `O=C1CN(C(=O)C2(S(=O)(=O)c3ccc(Oc4ccc(OC(F)(F)F)cc4)cc3)CCC3(CCNCC3)C2)CCN1` (stereo not drawn): the half-maximal inhibitory concentration (IC50) on Stromelysin-1 and at Stromelysin-2 was over 10 µM throughout.

As to `COc1ccc(Oc2ccc(S(=O)(=O)C3(C(=O)Nc4ccccc4N)CCC4(CCNCC4)C3)cc2Cl)cc1` (stereo not drawn), the half-maximal inhibitory concentration (IC50) at Stromelysin-1 and on Stromelysin-2 was over 10 µM each time.

As to `CON(C)C(=O)C1(S(=O)(=O)c2ccc(Oc3ccc(OC(F)(F)F)cc3)cc2)CCC2(CCNCC2)C1` (stereo not drawn), the IC50 against Stromelysin-1 and against Stromelysin-2 was over 10 µM in each case.

Consider `Nc1ccccc1NC(=O)C1(S(=O)(=O)c2ccc(Oc3ccc(OC(F)(F)F)cc3)c(Cl)c2)CCC2(CCNCC2)C1` (stereo not drawn), for which the IC50 against Stromelysin-1 and against Stromelysin-2 was over 10 µM each time.

In the case of `O=C(O)C1(S(=O)(=O)c2ccc(Oc3ccc(OC(F)(F)F)cc3)cc2)CCC2(CCNCC2)C1` (stereo not drawn), the IC50 on Stromelysin-1 and against Stromelysin-2 was over 10 µM throughout.

`Nc1ccccc1NC(=O)C1(S(=O)(=O)c2ccc(NC3CCCCC3)cc2)CCC2(CCNCC2)C1` (stereo not drawn): the half-inhibitory concentration (IC50) against Stromelysin-1 and on Stromelysin-2 was over 10 µM each time. Further, the CC50 at 72 h in data set [4] came to 43.8 µM. The solubility result in data set [1] was “Soluble”. Also, the Time with Mus musculus [5] came to 6.58 min. Moreover, in data set [8], the “log(ratio)” value is “>= 2.039”.

Take `NC(=O)C1(S(=O)(=O)c2ccc(Oc3ccc(OC(F)(F)F)cc3)cc2)CCC2(CCNCC2)C1` (stereo not drawn): the IC50 against Stromelysin-1 and against Stromelysin-2 was over 10 µM throughout.

`Nc1ccc(-c2cccs2)cc1NC(=O)C1(S(=O)(=O)c2ccc(Oc3ccc(OC(F)(F)F)cc3)cc2)CCC2(CCNCC2)C1` (stereo not drawn): the IC50 on Stromelysin-1 and at Stromelysin-2 was over 10 µM each time. In addition, the CC50 at 72 h in [4] is 2.8 µM. Further, the “log(ratio)” value in data set [8] is reported as 0.493.

Consider `CS(=O)(=O)NC(=O)C1(S(=O)(=O)c2ccc(Oc3ccc(OC(F)(F)F)cc3)cc2)CCC2(CCNCC2)C1` (stereo not drawn), for which the IC50 at Stromelysin-1 and against Stromelysin-2 was over 10 µM each time.

On to `CNC(=O)NC(=O)C1(S(=O)(=O)c2ccc(OC)c(Cl)c2)CCC2(CCNCC2)C1` (stereo not drawn), for which the concentration for half-maximal inhibition (IC50) on Stromelysin-1 and against Stromelysin-2 was over 10 µM throughout.

On to `Nc1ccccc1NC(=O)C1(S(=O)(=O)c2ccc(Oc3ccc(OC(F)(F)F)cc3)cc2)CCC2(CCNCC2)C1` (stereo not drawn), for which the concentration for half-maximal inhibition (IC50) against Stromelysin-1 and at Stromelysin-2 was over 10 µM each time. The CC50 at 72 h in [4] was 7.22 µM. The “log(ratio)” value in [8] is given as 0.904.

As for `O=C(Oc1ccccc1)C1(S(=O)(=O)c2ccc(Oc3ccc(OC(F)(F)F)cc3)cc2)CCC2(CCNCC2)C1` (stereo not drawn), the IC50 against Stromelysin-1 and against Stromelysin-2 was over 10 µM throughout. Further, the CC50 at 72 h in data set [4] stood at 3.9 µM. Besides, in [8], the “log(ratio)” value is given as 0.637.

For the compound `CNC(=O)NC(=O)C1(S(=O)(=O)c2ccc(Oc3ccc(OC(F)(F)F)cc3)cc2)CCC2(CCNCC2)C1` (stereo not drawn), the IC50 against Stromelysin-1 and at Stromelysin-2 was over 10 µM each time. The CC50 at 72 h in data set [4] came to 16.2 µM. In addition, the solubility entry in data set [1] is “Soluble”. For the same compound, the Time in the data set with Mus musculus [5] is reported as 20.24 min. Moreover, in data set [8], the “log(ratio)” value was “>= 1.607”.

For the compound `O=C(Nc1ccccc1O)C1(S(=O)(=O)c2ccc(Oc3ccc(OC(F)(F)F)cc3)cc2)CCC2(CCNCC2)C1` (stereo not drawn), the IC50 against Stromelysin-1 and against Stromelysin-2 was over 10 µM each time.

As for `COC(=O)C1(S(=O)(=O)c2ccc(Oc3ccc(OC(F)(F)F)cc3)cc2)CCC2(CCNCC2)C1` (stereo not drawn), the IC50 at Stromelysin-1 and against Stromelysin-2 was over 10 µM each time.

In the case of `CNC(=O)NC(=O)C1(S(=O)(=O)c2ccc(Oc3ccc(OC)cc3)c(Cl)c2)CCC2(CCNCC2)C1` (stereo not drawn), the IC50 against Stromelysin-1 and at Stromelysin-2 was over 10 µM each time.

`COc1ccc(N)c(NC(=O)C2(S(=O)(=O)c3ccc(Oc4ccc(OC(F)(F)F)cc4)cc3)CCC3(CCNCC3)C2)c1` (stereo not drawn): the IC50 against Stromelysin-1 and against Stromelysin-2 was over 10 µM throughout.

Consider `Nc1ccc(F)cc1NC(=O)C1(S(=O)(=O)c2ccc(Oc3ccc(OC(F)(F)F)cc3)cc2)CCC2(CCNCC2)C1` (stereo not drawn), for which the IC50 at Stromelysin-1 and at Stromelysin-2 was over 10 µM each time.

As to `CCCN1CCC2(CC1)CCC(C(=O)NC(=O)NC)(S(=O)(=O)c1ccc(Oc3ccc(OC(F)(F)F)cc3)cc1)C2` (stereo not drawn), the concentration for half-maximal inhibition (IC50) at Stromelysin-1 and at Stromelysin-2 was over 10 µM in each case.

With `C#CCCCN1CCC2(CC1)CCC(C(=O)Nc1ccccc1N)(S(=O)(=O)c1ccc(C(=O)c3ccccc3)cc1)C2` (stereo not drawn), the 50% inhibitory concentration (IC50) at Stromelysin-1 and at Stromelysin-2 was over 10 µM in each case. For the same compound, the CC50 at 72 h in data set [4] was 43.5 µM. The inhibition entry in data set [6] and in data set [7] was “inactive” in each case.

As to `COc1ccc(S(=O)(=O)C2(C(=O)Nc3cc(-c4ccccc4)ccc3N)CCC3(CCNCC3)C2)cc1Cl` (stereo not drawn), the IC50 against Stromelysin-1 and against Stromelysin-2 was over 10 µM throughout.

With `O=C(Nc1ccccn1)C1(S(=O)(=O)c2ccc(Oc3ccc(OC(F)(F)F)cc3)cc2)CCC2(CCNCC2)C1` (stereo not drawn), the IC50 on Stromelysin-1 and against Stromelysin-2 was over 10 µM throughout.

Turning to `Cc1ccc(-c2ccc(N)c(NC(=O)C3(S(=O)(=O)c4ccc(Oc5ccc(OC(F)(F)F)cc5)cc4)CCC4(CCNCC4)C3)c2)o1` (stereo not drawn), the IC50 against Stromelysin-1 and at Stromelysin-2 was over 10 µM throughout.

As for `Nc1ccc(-c2ccccc2)cc1NC(=O)C1(S(=O)(=O)c2ccc(Oc3ccc(OC(F)(F)F)cc3)cc2)CCC2(CCNCC2)C1` (stereo not drawn), the IC50 against Stromelysin-1 and against Stromelysin-2 was over 10 µM throughout. Also, the CC50 at 72 h in [4] is 3.53 µM. Besides, in data set [8], the “log(ratio)” value was “>= 0.946”.

As usually defined, the IC50 is the concentration at which inhibition is half-maximal. Read a high IC50 as a need for much substance.

Source of the values: ChEMBL document CHEMBL4145591, “Phenotypic Screening To Discover Novel Chemical Series as Efficient Antihemorrhagic Agents” (ACS Med Chem Lett, 2018).
